The species entered for experiment [1] is Rattus norvegicus. Nature of the experiment: diuresis half-time in 4% water loaded rats. In kind it is functional, organism-based. The procedure, abridged:
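After a 16-h fast, conscious male Wistar rats received tap water at 4% of body weight by stomach catheter, then compound subcutaneously at 50 nmol/kg. Urine output followed every 15 min for 5 h in metabolic cages. Half-time taken as the time at which half the water load was excreted. Mean ± SEM.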

In experiment [2] the test system is Rattus norvegicus. Nature of the experiment: Excreted total K+ in 0% water loaded rats after administration of the compound. The class given is functional, organism-based. An outline of the steps:
(§1)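 Conscious male Wistar rats fasted 16 h, given either no water load or tap water at 4% of body weight by stomach catheter; compound given subcutaneously at 50 nmol/kg right after loading. Rats kept in individual metabolic cages, urine collected over 5 h; total Na+ and K+ measured by flame spectrophotometry. Groups of 4–5 rats, 2–3 independent days; mean ± SEM.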

The subject of experiment [3] is Rattus norvegicus. Nature of the experiment: Excreted total K+ in 4% water loaded rats after administration of the compound. In kind it is functional, organism-based. The procedure, abridged: as §1
The subject of experiment [4] is Rattus norvegicus. Nature of the experiment: In vivo antidiuretic in conscious rats. In kind it is functional, Urine. The procedure, abridged: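 Modified Burn test in conscious male Wistar rats fasted 16 h and loaded orally by catheter with tap water (4% of body weight). Compounds or saline injected subcutaneously at 1–100 nmol/kg. Urine collected over 5 h in metabolic cages. Groups of 4–5 rats; each dose run in 2–3 independent experiments.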

Experiment [5] relates to Rattus norvegicus. Nature of the experiment: Excreted total Na+ in 0% water loaded rats after administration of the compound. The class given is functional. The procedure, abridged: as §1
Experiment [6] concerns Rattus norvegicus. Nature of the experiment: Excreted total Na+ in 4% water loaded rats after administration of the compound. In kind it is functional. The procedure, abridged: as §1
Experiment [7] relates to Rattus norvegicus. Nature of the experiment: Volume of excreted urine in 5 hr after administration in 0% water loaded rats. The class given is functional. The procedure, abridged: (§2)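 Fasted (16 h) conscious male Wistar rats, without water load or loaded by stomach catheter with tap water at 4% of body weight, then dosed subcutaneously at 50 nmol/kg (saline control). Urine collected in individual metabolic cages and total volume recorded over 5 h. Groups of 4–5 rats, 2–3 independent days; mean ± SEM.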

Experiment [8] deals with Rattus norvegicus. Nature of the experiment: Volume of excreted urine in 5 hr after administration in 4% water loaded rats. The class given is functional. The procedure, abridged:
as §2

The species entered for experiment [9] is Rattus norvegicus. Nature of the experiment: In vitro uterotonic activity was determined. In kind it is functional. An outline of the steps: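 Uterine preparations from Wistar rats estrogenized 24–48 h beforehand were tested in vitro without magnesium ions. Synthetic oxytocin served as standard. Single or cumulative dose–response curves were built, and activity was obtained by comparing threshold doses of standard and analogue. Averages of 3–5 experiments, in IU/mg.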

Experiment [10] concerns Rattus norvegicus. Nature of the experiment: In vivo uterotonic activity in rats. In kind it is functional. An outline of the steps:
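In vivo uterotonic test in Wistar rats estrogenized 24–48 h before the experiment, with compounds given intravenously. Synthetic oxytocin served as standard. Activity came from comparing threshold doses on dose–response curves. Averages of 3–5 experiments, in IU/mg.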

Experiment [11] deals with Rattus norvegicus. Nature of the experiment: In vivo pressor response in rats. The class given is functional. An outline of the steps:
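Vasopressor test in phenoxybenzamine-treated male Wistar rats against a synthetic arginine vasopressin standard. Activity came from comparing threshold doses of standard and analogue on dose–response curves. Averages of 3–5 experiments.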

Experiment [12] has as its system Rattus norvegicus. Nature of the experiment: In vivo antidiuretic in anesth rats. In kind it is functional, Urine.
Experiment [13] has as its system Rattus norvegicus. Nature of the experiment: Volume of excreted urine in 5 h after administration in 0% water loaded rats. The class given is functional. An outline of the steps: as §2

Consider `CC[C@H](C)[C@@H]1NC(=O)[C@H](Cc2ccc(O)cc2)NC(=O)[C@@H](N)CSSC[C@@H](C(=O)N2CCC[C@H]2C(=O)N[C@@H](CC(C)C)C(=O)NCC(N)=O)NC(=O)[C@H](CC(N)=O)NC(=O)[C@H](CCC(N)=O)NC1=O` [OXYTOCIN], for which, in the experiment filed under Rattus norvegicus [1], the T1/2 was determined as 2.97 h. In addition, the K stood at 202 µmol with Rattus norvegicus [2] and 287 µmol in the experiment on Rattus norvegicus [3]. In addition, the Antidiuretic activity came out at 100% with Rattus norvegicus [4] and 5 IU mg-1 with Rattus norvegicus [12]. Besides, the Na was 563 µmol with Rattus norvegicus [5] and 773 µmol in the experiment with Rattus norvegicus [6]. Also, the Volume of urine in the experiment on Rattus norvegicus [7] is 4.8 mL; in the experiment on Rattus norvegicus [8], 11.3 mL. Moreover, the Uterotonic activity in the experiment filed under Rattus norvegicus [9] and in the experiment with Rattus norvegicus [10] was 450 IU mg-1 throughout. In the experiment on Rattus norvegicus [11], the Pressor response is 4.5 IU mg-1.

In the experiment with Rattus norvegicus [4], `CC[C@H](C)[C@@H]1NC(=O)[C@H](Cc2ccc(O)cc2)NC(=O)[C@@H](N)CSSC[C@@H](C(=O)N2CCC[C@H]2C(=O)N[C@@H](CC(C)C)C(=O)NCC(N)=O)NC(=O)[C@H](CC(N)=O)NC(=O)[C@H](CCC(N)=O)NC(=O)[C@H]([C@@H](C)CC)NC(=O)[C@H](Cc2ccc(O)cc2)NC(=O)[C@@H](N)CSSC[C@@H](C(=O)N2CCC[C@H]2C(=O)N[C@@H](CC(C)C)C(=O)NCC(N)=O)NC(=O)[C@H](CC(N)=O)NC(=O)[C@H](CCC(N)=O)NC1=O` [OXYTOCIN DIMER] registered an Antidiuretic activity of approximately 10%. Besides, the Na in the experiment on Rattus norvegicus [6] was found to be 1150 µmol. The same molecule gave a Volume of urine in the experiment on Rattus norvegicus [8] of 6.4 mL. The values for the Uterotonic activity in the experiment filed under Rattus norvegicus [9] and in the experiment with Rattus norvegicus [10] were 1.37 IU mg-1 and 13.8 IU mg-1, respectively. In addition, the Pressor response with Rattus norvegicus [11] turned out to be 0.5 IU mg-1.

Regarding `CC[C@@H](C)[C@H]1NC(=O)CC2(CCCCC2)SSC[C@H](N)C(=O)N[C@@H](Cc2ccc(O)cc2)C(=O)N[C@@H]([C@@H](C)CC)C(=O)N[C@@H](CCC(N)=O)C(=O)N[C@@H](CC(N)=O)C(=O)N[C@H](C(=O)N2CCC[C@H]2C(=O)N[C@@H](CC(C)C)C(=O)NCC(N)=O)CSSC[C@@H](C(=O)N2CCC[C@H]2C(=O)N[C@@H](CCCN=C(N)N)C(=O)NCC(N)=O)NC(=O)[C@H](CC(N)=O)NC(=O)[C@H]([C@@H](C)CC)NC(=O)[C@H](Cc2ccccc2)NC1=O`, the Na in the experiment on Rattus norvegicus [5] turned out to be 762 µmol; in the experiment with Rattus norvegicus [6], 375 µmol. The Volume of urine stood at 9.4 mL in the experiment on Rattus norvegicus [13] and 14.2 mL in the experiment with Rattus norvegicus [8]. Further, the Uterotonic activity in the experiment listed under Rattus norvegicus [9] worked out at 0.22 IU mg-1; in the experiment on Rattus norvegicus [10], 1.1 IU mg-1. In the experiment with Rattus norvegicus [11], this molecule came in with a Pressor response of 0 IU mg-1.

For the molecule `CC[C@@H](C)[C@H]1NC(=O)CC2(CCCCC2)SSC[C@@H](C(=O)N2CCC[C@@H]2C(=O)N[C@@H](CC(C)C)C(=O)NCC(N)=O)NC(=O)[C@H](CC(N)=O)NC(=O)[C@H](CCC(N)=O)NC(=O)[C@H]([C@@H](C)CC)NC(=O)[C@H](Cc2ccc(O)cc2)NC(=O)[C@@H](N)CSSC[C@H](C(=O)N2CCC[C@@H]2C(=O)N[C@H](CCCN=C(N)N)C(=O)NCC(N)=O)NC(=O)[C@@H](CC(N)=O)NC(=O)[C@@H]([C@H](C)CC)NC(=O)[C@@H](Cc2ccccc2)NC1=O`, the T1/2 in the experiment filed under Rattus norvegicus [1] is 0.817 h. The K worked out at 200 µmol with Rattus norvegicus [2] and 123 µmol in the experiment with Rattus norvegicus [3].

With `CC[C@H](C)[C@@H]1NC(=O)CC2(CCCCC2)SSC[C@H](N)C(=O)N[C@@H](Cc2ccc(O)cc2)C(=O)N[C@@H]([C@@H](C)CC)C(=O)N[C@@H](CCC(N)=O)C(=O)N[C@@H](CC(N)=O)C(=O)N[C@H](C(=O)N2CCC[C@@H]2C(=O)N[C@@H](CC(C)C)C(=O)NCC(N)=O)CSSC[C@@H](C(=O)N2CCC[C@H]2C(=O)N[C@@H](CCCN=C(N)N)C(=O)NCC(N)=O)NC(=O)[C@H](CC(N)=O)NC(=O)[C@H]([C@@H](C)CC)NC(=O)[C@H](Cc2ccccc2)NC1=O`, in the experiment filed under Rattus norvegicus [1], the T1/2 turned out to be 0.7 h. For the same molecule, the results for the K in the experiment with Rattus norvegicus [2] and in the experiment with Rattus norvegicus [3] were 217 µmol and 162 µmol, respectively.

Consider `CC[C@@H](C)[C@H]1NC(=O)CC2(CCCCC2)SSC[C@@H](C(=O)N2CCC[C@H]2C(=O)N[C@@H](CC(C)C)C(=O)NCC(N)=O)NC(=O)[C@H](CC(N)=O)NC(=O)[C@H](CCC(N)=O)NC(=O)[C@H]([C@@H](C)CC)NC(=O)[C@H](Cc2ccc(O)cc2)NC(=O)[C@@H](N)CSSC[C@@H](C(=O)N2CCC[C@H]2C(=O)N[C@@H](CCCN=C(N)N)C(=O)NCC(N)=O)NC(=O)[C@H](CC(N)=O)NC(=O)[C@H]([C@@H](C)CC)NC(=O)[C@H](Cc2ccccc2)NC1=O`, for which the Na with Rattus norvegicus [5] is 358 µmol; in the experiment with Rattus norvegicus [6] it was 480 µmol. In addition, the Volume of urine in the experiment with Rattus norvegicus [13] came out at 6.3 mL; in the experiment on Rattus norvegicus [8], 13.1 mL. Also, the Uterotonic activity in the experiment filed under Rattus norvegicus [9] and in the experiment on Rattus norvegicus [10] was 0.8 IU mg-1 each time. This molecule also showed a Pressor response with Rattus norvegicus [11] of 0 IU mg-1.

`CC[C@@H](C)[C@H]1NC(=O)[C@H](Cc2ccc(O)cc2)NC(=O)[C@@H](N)CSSC[C@@H](C(=O)N2CCC[C@@H]2C(=O)N[C@@H](CC(C)C)C(=O)NCC(N)=O)NC(=O)[C@H](CC(N)=O)NC(=O)[C@@H](CCC(N)=O)NC(=O)[C@H]([C@@H](C)CC)NC(=O)[C@@H](Cc2ccc(O)cc2)NC(=O)[C@H](N)CSSC[C@H](C(=O)N2CCC[C@H]2C(=O)N[C@H](CC(C)C)C(=O)NCC(N)=O)NC(=O)[C@@H](CC(N)=O)NC(=O)[C@H](CCC(N)=O)NC1=O` came in with a T1/2 in the experiment filed under Rattus norvegicus [1] of 3.47 h. In the experiment on Rattus norvegicus [3], this molecule registered a K of 231 µmol.

For the origin of these results see ChEMBL document CHEMBL1132114, “Chemical syntheses and biological studies on dimeric chimeras of oxytocin and the V(2)-antagonist, d(CH(2))(5)[D-Ile(2), Ile(4)]arginine vasopressin” (J Med Chem, 1999).
